# Test results published in ChEMBL document CHEMBL4270599, “Synthesis of a 3'-C-ethynyl-β-d-ribofuranose purine nucleoside library: Discovery of C7-deazapurine analogs as potent antiproliferative nucleosides” (Eur J Med Chem, 2018).
# Columns and labels:
# [1] = test system: Human alphaherpesvirus 2; test: Antiviral activity against Human herpesvirus 2 G strain infected in HELF cells assessed as inhibition of virus-induced cytopathogenicity; assay type: functional, organism-based; conditions: Human alphaherpesvirus 2, strain G
# In short: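 Confluent Hel fibroblast cultures in 96-well plates inoculated with 100 CCID₅₀ virus in presence of varying compound concentrations. Cytopathicity recorded once complete in untreated virus-infected controls. EC₅₀ is the concentration reducing virus-induced cytopathogenicity by 50%; compounds tested up to 100 μM.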
# [2] = test system: Human alphaherpesvirus 1; test: Antiviral activity against Human herpesvirus 1 KOS strain infected in HELF cells assessed as inhibition of virus-induced cytopathogenicity; assay type: functional, organism-based; conditions: Human alphaherpesvirus 1, KOS
# In short: (§1)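 Confluent human embryonic lung fibroblast monolayers in 96-well plates were infected with 100 CCID50 of virus or, for VZV, 20 PFU, in the presence of varying compound concentrations. For HCMV/VZV-type assays, residual virus was removed after 1–2 h before compound addition. Cytopathicity or plaque formation was scored once complete in untreated infected controls. Highest concentration tested was 100 μM.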
# [3] = Cytotoxicity against HELF cells after by Coulter counter method; assay type: cell-based; conditions: human
# In short: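 Hel fibroblast proliferation measured by Coulter Counter cell count in presence of compound. CC₅₀ is the concentration (μM) reducing cell proliferation by 50%.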
# [4] = test system: Human alphaherpesvirus 3; test: Antiviral activity against thymidine kinase-deficient Varicella Zoster virus 07-1 strain infected in HELF cells assessed as inhibition of virus-induced plaque formation; assay type: functional, organism-based; conditions: Human alphaherpesvirus 3, 07-1, HELF; in short: as §1
# [5] = test system: Human betaherpesvirus 5; test: Antiviral activity against Human cytomegalovirus AD169 strain infected in HELF cells assessed as inhibition of virus-induced cytopathogenicity; assay type: functional, organism-based; conditions: Human betaherpesvirus 5, AD169, HELF
# In short: (§2)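 Confluent human embryonic lung fibroblasts in 96-well plates inoculated with 100 CCID₅₀ HCMV. Residual virus removed after 1–2 h, then cultures incubated with varying compound concentrations. Cytopathicity scored once complete in untreated infected controls. EC₅₀ is the concentration reducing virus-induced cytopathicity by 50%.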
# [6] = test system: Human alphaherpesvirus 1; test: Antiviral activity against thymidine kinase-deficient acyclovir-resistant Human herpesvirus 1 KOS strain infected in HELF cells assessed as inhibition of virus-induced cytopathogenicity; assay type: functional, organism-based; conditions: Human alphaherpesvirus 1, KOS; in short: as §1
# [7] = Cytotoxicity against HELF cells assessed as alteration of cell morphology by microscopic analysis; assay type: cell-based; conditions: human
# In short: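 Uninfected Hel fibroblast cultures exposed to compound alongside antiviral assays. Minimal cytotoxic concentration (MCC) is the concentration giving microscopically visible alteration of normal cell morphology.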
# [8] = test system: Human alphaherpesvirus 3; test: Antiviral activity against thymidine kinase-deficient Varicella Zoster virus Oka strain infected in HELF cells assessed as inhibition of virus-induced plaque formation; assay type: functional, organism-based; conditions: Human alphaherpesvirus 3, strain Oka vaccine; in short: as §1
# [9] = test system: Human betaherpesvirus 5; test: Antiviral activity against Human cytomegalovirus Davis strain infected in HELF cells assessed as inhibition of virus-induced cytopathogenicity; assay type: functional, organism-based; conditions: Human betaherpesvirus 5, Davis; in short: as §2
# [10] = test system: L1210; test: Antiproliferative activity against mouse L1210 cells after 48 hrs by Coulter counter method; assay type: functional, cell-based; conditions: L1210, 48 h
# In short: (§3)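 Cell count assay in 96-well microtiter plates; (5–7.5) × 10⁴ tumor cells per well plus test compound. Cells proliferated at 37 °C in humidified CO₂-controlled atmosphere, 48 h for murine leukemia L1210, 72 h for human lymphocytic CEM and cervix carcinoma HeLa. Counted by Coulter counter; IC₅₀ is the concentration that inhibits proliferation by 50%.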
# [11] = test system: HeLa; test: Antiproliferative activity against human HeLa cells after 72 hrs by Coulter counter method; assay type: functional, cell-based; in short: as §3
# [12] = test system: CCRF-CEM; test: Antiproliferative activity against human CEM cells after 72 hrs by Coulter counter method; assay type: functional, cell-based; in short: as §3
compound,measurement,setting,value
C#C[C@@]1(O)[C@@H](CO)O[C@@H](n2cnc3c(N)ncnc32)[C@@H]1O,EC50,[1],> 4 µM
same,EC50,[2],> 4 µM
same,CC50,[3]; HELF cells,0.7 to 0.73 µM
same,EC50,[4],1.64 µM
same,EC50,[5],≥ 4 µM
same,EC50,[6],> 4 µM
same,MCC,[7],20 µM
same,EC50,[8],1.82 µM
same,EC50,[9],≥ 4 µM
C#C[C@@]1(O)[C@@H](CO)O[C@@H](n2cnc3c(-c4ccc(OC)cc4)ncnc32)[C@@H]1O,IC50,[10],> 250 µM
same,IC50,[11],> 250 µM
same,IC50,[12],> 250 µM
C#C[C@@]1(O)[C@@H](CO)O[C@@H](n2cc(I)c3c(Cl)ccnc32)[C@@H]1O,IC50,[10],20 µM
same,EC50,[1],> 100 µM
same,EC50,[2],> 100 µM
same,CC50,[3],0.16 µM
same,EC50,[4],8.26 µM
same,EC50,[5],2.31 µM
same,IC50,[11],1.1 µM
same,EC50,[6],> 100 µM
same,IC50,[12],0.26 µM
same,MCC,[7],20 to 100 µM
same,EC50,[8],9.82 µM
same,EC50,[9],0.66 µM
C#Cc1cn([C@@H]2O[C@H](CO)[C@](O)(C#C)[C@H]2O)c2ncnc(N)c12,IC50,[10],159 µM
same,IC50,[11],114 µM
same,IC50,[12],63 µM
C#C[C@@]1(O)[C@@H](CO)O[C@@H](n2cnc3c(-c4ccc(F)cc4)ncnc32)[C@@H]1O,IC50,[10],> 250 µM
same,IC50,[11],220 µM
same,IC50,[12],223 µM
Nc1nc2c(ncn2COC(CO)CO)c(=O)[nH]1 [GANCICLOVIR],MCC,[7],100 to 350 µM
C#C[C@@]1(O)[C@@H](CO)O[C@@H](n2cnc3c(-c4ccc(Cl)cc4)ncnc32)[C@@H]1O,IC50,[10],225 µM
same,IC50,[11],170 µM
same,IC50,[12],124 µM
C#C[C@@]1(O)[C@@H](CO)O[C@@H](n2cc(-c3ccco3)c3c(N)ncnc32)[C@@H]1O,IC50,[10],30 µM
same,IC50,[11],14 µM
same,IC50,[12],17 µM
C#C[C@@]1(O)[C@@H](CO)O[C@@H](n2cc(Br)c3c(Cl)ccnc32)[C@@H]1O,IC50,[10],30 µM
same,EC50,[1],> 100 µM
same,EC50,[2],6.67 µM
same,CC50,[3],0.35 µM
same,EC50,[4],2.27 µM
same,EC50,[5],0.36 µM
same,IC50,[11],0.89 µM
same,EC50,[6],5.83 µM
same,IC50,[12],0.56 µM
same,MCC,[7],≥ 100 µM
same,EC50,[8],2.76 µM
same,EC50,[9],0.35 µM
C#C[C@@]1(O)[C@@H](CO)O[C@@H](n2cc(Cl)c3c(Cl)ccnc32)[C@@H]1O,IC50,[10],75 µM
same,EC50,[1],> 100 µM
same,EC50,[2],16.3 µM
same,CC50,[3],5.25 µM
same,EC50,[4],3.06 µM
same,EC50,[5],0.51 µM
same,IC50,[11],6.3 µM
same,EC50,[6],10.6 µM
same,IC50,[12],1.3 µM
same,MCC,[7],20 to 100 µM
same,EC50,[8],16.6 µM
same,EC50,[9],0.53 µM
C#C[C@@]1(O)[C@@H](CO)O[C@@H](n2ccc3c(Cl)ccnc32)[C@@H]1O,IC50,[10],197 µM
same,EC50,[1],> 100 µM
same,EC50,[2],> 100 µM
same,EC50,[4],> 100 µM
same,EC50,[5],> 100 µM
same,IC50,[11],135 µM
same,EC50,[6],> 100 µM
same,IC50,[12],86 µM
same,MCC,[7],20 to 100 µM
same,EC50,[8],> 100 µM
same,EC50,[9],> 100 µM
Nc1nc2c(ncn2COCCO)c(=O)[nH]1 [ACYCLOVIR],CC50,[3],> 440 µM
same,MCC,[7],250 to 440 µM
C#C[C@@]1(O)[C@@H](CO)O[C@@H](n2cc(C(F)(F)F)c3c(N)ncnc32)[C@@H]1O,IC50,[10],0.11 µM
same,IC50,[11],0.75 µM
same,IC50,[12],0.36 µM
C#C[C@@]1(O)[C@@H](CO)O[C@@H](n2cnc3c(-c4ccccc4)ncnc32)[C@@H]1O,IC50,[10],> 250 µM
same,IC50,[11],> 250 µM
same,IC50,[12],> 250 µM
Nc1ccn(C[C@@H](CO)OCP(=O)(O)O)c(=O)n1 [CIDOFOVIR],EC50,[1],1.2 µM
same,EC50,[2],1.5 µM
same,EC50,[5],1.59 µM
same,MCC,[7],250 to 300 µM
same,EC50,[9],1.45 µM
C#C[C@@]1(O)[C@@H](CO)O[C@@H](n2cnc3c(-c4ccc(C)cc4)ncnc32)[C@@H]1O,IC50,[10],205 µM
same,IC50,[11],> 250 µM
same,IC50,[12],154 µM
CC[C@@]1(O)[C@@H](CO)O[C@@H](n2cc(Cl)c3c(N)ncnc32)[C@@H]1O,IC50,[10],1.2 µM
same,EC50,[1],0.63 µM
same,EC50,[2],2.1 µM
same,CC50,[3],3.41 µM
same,EC50,[4],3.74 µM
same,EC50,[5],1.79 µM
same,IC50,[11],4.4 µM
same,EC50,[6],1.27 µM
same,IC50,[12],2.6 µM
same,MCC,[7],4 to 20 µM
same,EC50,[8],1.71 µM
same,EC50,[9],> 4 µM
C#C[C@@]1(O)[C@@H](CO)O[C@@H](n2cc(Cl)c3c(N)ccnc32)[C@@H]1O,IC50,[10],0.98 µM
same,EC50,[4],17.5 µM
same,EC50,[5],> 100 µM
same,IC50,[11],1.7 µM
same,IC50,[12],5.4 µM
same,MCC,[7],≥ 100 µM
same,EC50,[8],> 100 µM
same,EC50,[9],20 µM
C#C[C@@]1(O)[C@@H](CO)O[C@@H](n2cc(I)c3c(N)ccnc32)[C@@H]1O,IC50,[10],0.044 µM
same,IC50,[11],0.18 µM
same,IC50,[12],0.31 µM
C#C[C@@]1(O)[C@@H](CO)O[C@@H](n2c(C(F)(F)F)cc3c(N)ncnc32)[C@@H]1O,IC50,[10],> 250 µM
same,IC50,[11],> 250 µM
same,IC50,[12],> 250 µM
